Assays:
[1] = DPPH radical scavenging activity relative to Trolox; format: functional; parameters: concentration or dose not given beside the values
Outline: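 Compounds were made up as DMSO stocks and diluted in isopropanol to a final 10 μM. Each was mixed with DPPH in isopropanol at 10 μM or 30 μM DPPH, and absorbance was read at 515 nm. Scavenging was calculated as [1 − OD515(compound)/OD515(control)] × 100, then expressed as a percentage of Trolox activity. One experiment was run in triplicate.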

K562 = assay: Growth inhibition of human K562 cells; format: functional; details: for CC50: read-out: Log LC50 (the source's name) (converted); for TGI: read-out: Log TGI (converted)
A549 = assay: Growth inhibition of human A549 cells; format: functional; details: for CC50: read-out: Log LC50 (the source's name) (converted); for TGI: read-out: Log TGI (converted)
EKVX = assay: Growth inhibition of human EKVX cells; format: functional; details: for CC50: read-out: Log LC50 (the source's name) (converted); for TGI: read-out: Log TGI (converted)
HOP-92 = assay: Growth inhibition of human HOP92 cells; format: functional
NCI-H23 = assay: Growth inhibition of human NCI-H23 cells; format: functional; details: for CC50: read-out: Log LC50 (the source's name) (converted); for TGI: read-out: Log TGI (converted)
NCI-H322M = assay: Growth inhibition of human NCI-H322M cells; format: functional; details: for CC50: read-out: Log LC50 (the source's name) (converted); for TGI: read-out: Log TGI (converted)
HCT-15 = assay: Growth inhibition of human HCT15 cells; format: functional; details: for CC50: read-out: Log LC50 (the source's name) (converted); for TGI: read-out: Log TGI (converted)
SW-620 = assay: Growth inhibition of human SW620 cells; format: functional; details: for CC50: read-out: Log LC50 (the source's name) (converted); for TGI: read-out: Log TGI (converted)
SF-539 = assay: Growth inhibition of human SF539 cells; format: functional; details: for TGI: read-out: Log TGI (converted)
U-251 = assay: Growth inhibition of human U251 cells; format: functional; details: for TGI: read-out: Log TGI (converted)
LOX IMVI = assay: Growth inhibition of human LOXIMVI cells; format: functional; details: for TGI: read-out: Log TGI (converted)
M14 = assay: Growth inhibition of human M14 cells; format: functional; details: for TGI: read-out: Log TGI (converted)
SK-MEL-2 = assay: Growth inhibition of human SK-MEL2 cells; format: functional; details: for TGI: read-out: Log TGI (converted)
OVCAR-5 = assay: Growth inhibition of human OVACAR5 cells; format: functional; details: for TGI: read-out: Log TGI (converted)
OVCAR-8 = assay: Growth inhibition of human OVACAR8 cells; format: functional; details: for TGI: read-out: Log TGI (converted)
SK-OV-3 = assay: Growth inhibition of human SK-OV3 cells; format: functional; details: for TGI: read-out: Log TGI (converted)
IGROV-1 = assay: Growth inhibition of human IGROV1 cells; format: functional; details: for CC50: read-out: Log LC50 (the source's name) (converted); for TGI: read-out: Log TGI (converted)
786-0 = assay: Growth inhibition of human 786-0 cells; format: functional; details: for TGI: read-out: Log TGI (converted)
DU-145 = assay: Growth inhibition of human DU145 cells; format: functional; details: for CC50: read-out: Log LC50 (the source's name) (converted); for TGI: read-out: Log TGI (converted)
NCI/ADR-RES = assay: Growth inhibition of human NCI/ADR-RES cells; format: functional; details: for TGI: read-out: Log TGI (converted)
MDA-MB-231 = assay: Growth inhibition of human MDA-MB-231 cells; format: functional; details: for TGI: read-out: Log TGI (converted)
BT-549 = assay: Growth inhibition of human BT549 cells; format: functional; details: for TGI: read-out: Log TGI (converted)
[2] = Inhibition of 1,10-phenanthroline-induced HIF1 activation in PC3 cells by TK-luciferase assay; format: cell-based; details: Homo sapiens, PC-3
Outline: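 HIF-1 reporter (pHRE-TK-Luc) assays in transfected PC-3 or T47D cells; HIF-1 induced by hypoxia or by the hypoxia mimetic 1,10-phenanthroline (10 μM); compounds at half-log concentrations; luciferase activity measured; IC50 from experiments in triplicate.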

Structure (SMILES): COc1cc(O)cc2cc3oc(C)cc(=O)c3c(O)c12
- Activity [1]: 40%
- GI50 (K562): 14.8 µM
- CC50 (K562): > 100 µM
- TGI (K562): 49 µM
- GI50 (A549): 29.5 µM
- CC50 (A549): > 100 µM
- TGI (A549): > 100 µM
- GI50 (EKVX): 37.2 µM
- CC50 (EKVX): > 100 µM
- TGI (EKVX): > 100 µM
- GI50 (HOP-92): 30.9 µM
- CC50 (HOP-92; read-out: Log LC50 (the source's name) (converted)): > 100 µM
- TGI (HOP-92; read-out: Log TGI (converted)): > 100 µM
- GI50 (NCI-H23): 24.5 µM
- CC50 (NCI-H23): > 100 µM
- TGI (NCI-H23): 83.2 µM
- GI50 (NCI-H322M): 26.9 µM
- CC50 (NCI-H322M): > 100 µM
- TGI (NCI-H322M): 95.5 µM
- GI50 (HCT-15): 23.4 µM
- CC50 (HCT-15): > 100 µM
- TGI (HCT-15): 70.8 µM
- GI50 (SW-620): 295 nM
- CC50 (SW-620): > 100 µM
- TGI (SW-620): 17 µM
- GI50 (SF-539): 27.5 µM
- LC50 (SF-539): > 100 µM
- TGI (SF-539): 87.1 µM
- GI50 (U-251): 33.1 µM
- LC50 (U-251): > 100 µM
- TGI (U-251): > 100 µM
- GI50 (LOX IMVI): 18.2 µM
- LC50 (LOX IMVI): > 100 µM
- TGI (LOX IMVI): 52.5 µM
- GI50 (M14): 20 µM
- LC50 (50% lethal concentration) (M14): > 100 µM
- TGI (M14): 45.7 µM
- GI50 (SK-MEL-2): 4.9 µM
- LC50 (SK-MEL-2): > 100 µM
- TGI (SK-MEL-2): 35.5 µM
- GI50 (OVCAR-5): 46.8 µM
- LC50 (OVCAR-5): > 100 µM
- TGI (OVCAR-5): > 100 µM
- GI50 (OVCAR-8): 27.5 µM
- LC50 (OVCAR-8): > 100 µM
- TGI (OVCAR-8): > 100 µM
- GI50 (SK-OV-3): 31.6 µM
- LC50 (SK-OV-3): > 100 µM
- TGI (SK-OV-3): > 100 µM
- GI50 (IGROV-1): 437 nM
- CC50 (IGROV-1): > 100 µM
- TGI (IGROV-1): 23.4 µM
- GI50 (786-0): 20 µM
- LC50 (786-0): > 100 µM
- TGI (786-0): 50.1 µM
- GI50 (DU-145): 21.9 µM
- CC50 (DU-145): > 100 µM
- TGI (DU-145): 70.8 µM
- GI50 (NCI/ADR-RES): 22.4 µM
- LC50 (concentration killing 50% of cells) (NCI/ADR-RES): > 100 µM
- TGI (NCI/ADR-RES): > 100 µM
- GI50 (MDA-MB-231): 17.8 µM
- LC50 (MDA-MB-231): > 100 µM
- TGI (MDA-MB-231): > 100 µM
- GI50 (BT-549): 20.4 µM
- LC50 (BT-549): > 100 µM
- TGI (BT-549): > 100 µM
- IC50 [2]: 2500 nM

Structure (SMILES): COc1cc(O)cc2cc3oc(C)cc(=O)c3c(OC)c12 [COMANTHERIN]
- Activity [1]: 40%
- GI50 (K562): 47.9 µM
- CC50 (K562): > 100 µM
- TGI (K562): > 100 µM
- GI50 (A549): > 100 µM
- CC50 (A549): > 100 µM
- TGI (A549): > 100 µM
- GI50 (EKVX): > 100 µM
- CC50 (EKVX): > 100 µM
- TGI (EKVX): > 100 µM
- GI50 (NCI-H23): > 100 µM
- CC50 (NCI-H23): > 100 µM
- TGI (NCI-H23): > 100 µM
- GI50 (NCI-H322M): > 100 µM
- CC50 (NCI-H322M): > 100 µM
- TGI (NCI-H322M): > 100 µM
- GI50 (HCT-15): > 100 µM
- CC50 (HCT-15): > 100 µM
- TGI (HCT-15): > 100 µM
- GI50 (SW-620): > 100000 nM
- CC50 (SW-620): > 100 µM
- TGI (SW-620): > 100 µM
- GI50 (SF-539): > 100 µM
- LC50 (SF-539): > 100 µM
- TGI (SF-539): > 100 µM
- GI50 (U-251): 100 µM
- LC50 (U-251): > 100 µM
- TGI (U-251): > 100 µM
- GI50 (LOX IMVI): > 100 µM
- LC50 (LOX IMVI): > 100 µM
- TGI (LOX IMVI): > 100 µM
- GI50 (M14): > 100 µM
- LC50 (50% lethal concentration) (M14): > 100 µM
- TGI (M14): > 100 µM
- GI50 (SK-MEL-2): > 100 µM
- LC50 (SK-MEL-2): > 100 µM
- TGI (SK-MEL-2): > 100 µM
- GI50 (OVCAR-5): > 100 µM
- LC50 (OVCAR-5): > 100 µM
- TGI (OVCAR-5): > 100 µM
- GI50 (OVCAR-8): > 100 µM
- LC50 (OVCAR-8): > 100 µM
- TGI (OVCAR-8): > 100 µM
- GI50 (SK-OV-3): > 100 µM
- LC50 (SK-OV-3): > 100 µM
- TGI (SK-OV-3): > 100 µM
- GI50 (IGROV-1): > 100000 nM
- CC50 (IGROV-1): > 100 µM
- TGI (IGROV-1): > 100 µM
- GI50 (786-0): > 100 µM
- LC50 (786-0): > 100 µM
- TGI (786-0): > 100 µM
- GI50 (DU-145): > 100 µM
- CC50 (DU-145): > 100 µM
- TGI (DU-145): > 100 µM
- GI50 (NCI/ADR-RES): > 100 µM
- LC50 (concentration killing 50% of cells) (NCI/ADR-RES): > 100 µM
- TGI (NCI/ADR-RES): > 100 µM
- GI50 (MDA-MB-231): > 100 µM
- LC50 (MDA-MB-231): > 100 µM
- TGI (MDA-MB-231): > 100 µM
- GI50 (BT-549): 74.1 µM
- LC50 (BT-549): > 100 µM
- TGI (BT-549): > 100 µM
- IC50 [2]: > 10000 nM
